Reference: ChEMBL document CHEMBL3745621, “Synthesis and evaluation of gallocyanine dyes as potential agents for the treatment of Alzheimer's disease and related neurodegenerative tauopathies” (Eur J Med Chem, 2016)
The source made the active and inactive calls. The rule behind the calls is not given here.

Tests used:
[1] = Cytotoxicity against mouse primary cortical neurons assessed viable cells at 100 uM after 24 hrs by MTT assay; type: cell-based, Cerebral cortex neuron; conditions: for viability at 24 h, 100 µM: primary cortical neurons, read-out: Activity
Method in brief: (§1)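 Primary mouse cortical neurons seeded at 25,000 or 15,000 cells/well and grown 6 days at 37 °C, 5% CO2. Test compound was then added in fresh medium (final DMSO 0.1%) for 24 h at 37 °C. MTT (2.5 mg/ml in PBS) was added for 4 h. Formazan was extracted with isopropanol/HCl and absorbance read at 545 nm. Read-out is % viable cells.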

[2] = Cytotoxicity against mouse primary cortical neurons assessed as viable cells at 10 uM after 24 hrs by MTT assay; type: cell-based, Cerebral cortex neuron; conditions: for viability at 24 h, 10 µM: primary cortical neurons, read-out: Activity; method in brief: as §1
[3] = biological target: Dickkopf-related protein 1/Low-density lipoprotein receptor-related protein 6 (Homo sapiens) (UniProt O94907+O75581); assay: Inhibition of DKK1/LRP6 (unknown origin) expressed in HEK293 cells assessed as inhibition of DKK1/LRP6 interaction at 100 uM after 2 hrs by immunofluorescence method; type: cell-based
Method in brief: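 HEK-293 cells stably overexpressing LRP6, sub-confluent, incubated 2 h at 4 °C with DKK1 conditioned medium plus compound or DMSO. Fixed in 3% paraformaldehyde, blocked in PBS/0.1% BSA, stained with rabbit anti-DKK1 and Alexa488 secondary; DAPI nuclei. Surface DKK1 fluorescence quantified over 750 cells as % DKK1 binding; three independent experiments in duplicate.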

[4] = biological target: Dickkopf-related protein 1/Lrp6 (Mus musculus) (UniProt O54908+O88572); assay: Inhibition of DKK1-LRP6 interactions in mouse cortical neurons assessed as inhibition of prostaglandinJ2-induced tau phosphorylation at Ser396 residue at 10 uM for 1 hr by western bloting
Method in brief: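 Primary mouse cortical neurons treated 1 h at 37 °C with 20 µM PGJ2 plus compound or DMSO. Lysed at 4 °C in Tris/NaCl/EDTA/Triton buffer, pH 7.6, with protease and phosphatase inhibitors; protein measured by Bradford. SDS-PAGE western blot probed with anti-pSer396 tau (1:1000, overnight, 4 °C) and anti-actin; ECL detection. Densitometry normalized to actin; three independent experiments, mean SD.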

[5] = biological target: T1, Dickkopf-related protein 1 (Mus musculus, UniProt O54908); assay: Inhibition of mouse DKK1 assessed as inhibition of DKK1-alkaline phophatase binding to LRP5 transfected in HEK293 cells; type: cell-based
T1 sequence (O54908 whole entry): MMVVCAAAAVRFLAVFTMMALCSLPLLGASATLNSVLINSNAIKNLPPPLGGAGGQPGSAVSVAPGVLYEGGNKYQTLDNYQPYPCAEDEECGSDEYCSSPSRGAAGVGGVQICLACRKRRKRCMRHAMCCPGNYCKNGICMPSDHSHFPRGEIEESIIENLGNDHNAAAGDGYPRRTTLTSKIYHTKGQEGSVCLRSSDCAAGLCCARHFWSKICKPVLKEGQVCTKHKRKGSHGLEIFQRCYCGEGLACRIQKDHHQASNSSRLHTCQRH

Dickkopf-related protein 1/Low-density lipoprotein receptor-related protein 6 (Homo sapiens), sequence (O75581 20-1613 partner limits assumed): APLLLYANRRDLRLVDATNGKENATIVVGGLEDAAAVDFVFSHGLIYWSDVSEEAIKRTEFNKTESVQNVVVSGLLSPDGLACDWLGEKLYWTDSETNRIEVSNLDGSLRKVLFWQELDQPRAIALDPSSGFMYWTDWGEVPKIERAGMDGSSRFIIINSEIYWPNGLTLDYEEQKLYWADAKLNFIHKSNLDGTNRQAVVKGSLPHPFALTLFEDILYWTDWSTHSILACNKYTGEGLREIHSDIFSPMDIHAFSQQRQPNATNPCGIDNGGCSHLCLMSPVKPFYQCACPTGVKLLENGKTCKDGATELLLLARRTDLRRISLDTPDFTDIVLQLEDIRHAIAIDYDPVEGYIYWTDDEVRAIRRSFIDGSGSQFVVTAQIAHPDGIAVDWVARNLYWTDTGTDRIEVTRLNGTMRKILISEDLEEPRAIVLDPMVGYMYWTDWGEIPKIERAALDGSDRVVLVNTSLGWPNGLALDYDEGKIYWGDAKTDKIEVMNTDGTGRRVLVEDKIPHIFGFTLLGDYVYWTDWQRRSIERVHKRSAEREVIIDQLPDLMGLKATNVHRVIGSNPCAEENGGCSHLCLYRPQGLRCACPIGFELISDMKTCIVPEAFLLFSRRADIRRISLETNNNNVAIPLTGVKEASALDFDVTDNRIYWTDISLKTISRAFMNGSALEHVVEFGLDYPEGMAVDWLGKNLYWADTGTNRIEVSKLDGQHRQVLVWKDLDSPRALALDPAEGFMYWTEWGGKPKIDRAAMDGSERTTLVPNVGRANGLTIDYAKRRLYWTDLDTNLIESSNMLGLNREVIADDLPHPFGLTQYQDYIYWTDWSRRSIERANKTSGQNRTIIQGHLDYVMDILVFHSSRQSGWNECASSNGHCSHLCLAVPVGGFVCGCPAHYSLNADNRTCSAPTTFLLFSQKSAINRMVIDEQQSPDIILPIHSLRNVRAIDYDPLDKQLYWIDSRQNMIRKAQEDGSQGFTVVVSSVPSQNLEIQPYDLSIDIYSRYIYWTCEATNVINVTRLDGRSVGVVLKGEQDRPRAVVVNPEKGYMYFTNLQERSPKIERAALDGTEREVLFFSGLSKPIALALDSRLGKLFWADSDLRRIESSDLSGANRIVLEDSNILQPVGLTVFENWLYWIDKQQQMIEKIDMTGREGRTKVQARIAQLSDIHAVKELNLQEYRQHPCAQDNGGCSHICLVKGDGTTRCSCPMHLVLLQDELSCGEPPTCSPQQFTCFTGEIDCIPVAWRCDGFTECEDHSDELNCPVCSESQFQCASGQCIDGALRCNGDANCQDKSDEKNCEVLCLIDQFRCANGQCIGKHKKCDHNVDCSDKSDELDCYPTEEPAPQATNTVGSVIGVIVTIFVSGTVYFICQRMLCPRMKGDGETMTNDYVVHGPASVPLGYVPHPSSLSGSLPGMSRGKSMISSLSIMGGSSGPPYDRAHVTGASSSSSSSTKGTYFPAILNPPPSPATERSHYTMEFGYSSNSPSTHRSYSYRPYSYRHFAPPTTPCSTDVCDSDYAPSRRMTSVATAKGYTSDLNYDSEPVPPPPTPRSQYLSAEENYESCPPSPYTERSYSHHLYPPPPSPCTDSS
Dickkopf-related protein 1/Low-density lipoprotein receptor-related protein 6 (Homo sapiens), sequence (O94907 32-266 limits assumed): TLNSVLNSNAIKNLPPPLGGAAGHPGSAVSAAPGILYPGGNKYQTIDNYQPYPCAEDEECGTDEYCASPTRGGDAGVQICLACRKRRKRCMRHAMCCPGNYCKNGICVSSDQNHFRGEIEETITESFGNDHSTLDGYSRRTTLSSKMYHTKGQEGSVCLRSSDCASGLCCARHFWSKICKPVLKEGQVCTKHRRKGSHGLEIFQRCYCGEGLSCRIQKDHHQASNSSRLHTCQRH
Dickkopf-related protein 1/Lrp6 (Mus musculus), sequence (O88572 whole entry, looked up, one chain of several): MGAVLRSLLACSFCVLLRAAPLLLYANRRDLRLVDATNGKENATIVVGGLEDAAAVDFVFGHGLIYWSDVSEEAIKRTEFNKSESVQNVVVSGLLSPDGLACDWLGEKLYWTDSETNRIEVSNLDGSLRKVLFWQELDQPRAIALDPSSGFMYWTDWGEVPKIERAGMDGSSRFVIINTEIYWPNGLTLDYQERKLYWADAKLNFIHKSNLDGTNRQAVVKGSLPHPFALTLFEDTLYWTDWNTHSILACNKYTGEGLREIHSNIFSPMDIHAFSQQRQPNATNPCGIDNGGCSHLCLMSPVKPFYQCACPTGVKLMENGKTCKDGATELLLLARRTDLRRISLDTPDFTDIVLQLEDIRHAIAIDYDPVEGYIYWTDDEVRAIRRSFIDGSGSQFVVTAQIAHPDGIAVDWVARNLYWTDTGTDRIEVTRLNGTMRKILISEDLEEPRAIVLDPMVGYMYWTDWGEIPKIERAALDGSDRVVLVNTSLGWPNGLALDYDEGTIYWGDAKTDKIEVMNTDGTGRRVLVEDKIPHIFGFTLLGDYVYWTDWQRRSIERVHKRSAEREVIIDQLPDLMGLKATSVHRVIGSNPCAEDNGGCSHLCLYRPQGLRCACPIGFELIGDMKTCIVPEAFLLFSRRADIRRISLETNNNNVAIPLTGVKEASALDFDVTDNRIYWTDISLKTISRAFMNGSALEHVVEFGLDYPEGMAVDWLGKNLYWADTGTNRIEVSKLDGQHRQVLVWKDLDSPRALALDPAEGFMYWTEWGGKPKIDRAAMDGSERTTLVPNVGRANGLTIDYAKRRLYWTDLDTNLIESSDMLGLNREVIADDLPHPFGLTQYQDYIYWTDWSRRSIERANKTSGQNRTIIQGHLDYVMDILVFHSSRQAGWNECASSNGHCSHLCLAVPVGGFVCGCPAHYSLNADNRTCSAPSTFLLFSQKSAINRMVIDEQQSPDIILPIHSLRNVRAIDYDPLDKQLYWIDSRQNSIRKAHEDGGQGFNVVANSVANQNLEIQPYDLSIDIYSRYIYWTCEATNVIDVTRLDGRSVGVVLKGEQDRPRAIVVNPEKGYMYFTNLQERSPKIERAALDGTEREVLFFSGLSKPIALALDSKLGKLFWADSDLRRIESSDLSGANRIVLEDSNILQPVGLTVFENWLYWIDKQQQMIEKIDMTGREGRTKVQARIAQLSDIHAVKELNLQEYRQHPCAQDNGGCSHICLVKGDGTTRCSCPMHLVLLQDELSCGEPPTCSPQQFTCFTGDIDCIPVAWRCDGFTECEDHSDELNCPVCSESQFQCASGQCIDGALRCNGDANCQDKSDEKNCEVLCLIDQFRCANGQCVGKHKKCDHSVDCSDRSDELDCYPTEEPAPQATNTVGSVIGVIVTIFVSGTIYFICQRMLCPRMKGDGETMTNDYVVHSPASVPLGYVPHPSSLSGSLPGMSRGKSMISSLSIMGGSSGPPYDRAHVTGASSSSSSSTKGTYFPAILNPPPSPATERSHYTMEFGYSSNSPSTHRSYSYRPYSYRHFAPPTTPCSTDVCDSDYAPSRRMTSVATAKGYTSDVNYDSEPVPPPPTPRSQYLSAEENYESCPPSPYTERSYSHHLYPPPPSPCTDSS

| SMILES | Activity ([1]; cerebral cortex neuron, 24 h, 100 µM) | Activity ([2]; cerebral cortex neuron, 24 h, 10 µM) | viability at 24 h, 100 µM [1] | inhibition [3] | inhibition [4] | viability at 24 h, 10 µM [2] | IC50 [5] |
| --- | --- | --- | --- | --- | --- | --- | --- |
| CN(C)c1ccc2nc3c(C(=O)O)cc(=O)c(O)c-3oc2c1 [listing 1 of 3 here] | 100% | 100% | – | – | – | – | – |
| CC(C)OC(=O)c1cc(=O)c(O)c2oc3cc(N(C)C)ccc3nc1-2 | – | – | 100% | Active | Active | 100% | – |
| COCCOC(=O)c1cc(O)c(O)c2oc3cc(=[N+](C)C)ccc-3nc12 | – | – | 100% | Active | – | 100% | – |
| CCOC(=O)c1cc(O)c(O)c2oc3cc(=[N+](C)C)ccc-3nc12 | – | – | 100% | Active | – | 100% | – |
| CN(C)c1ccc2nc3c(C(=O)OCc4ccccc4)cc(=O)c(O)c-3oc2c1 | – | – | 100% | Active | Active | 100% | – |
| CN(C)c1ccc2nc3c(O)cc(=O)cc-3oc2c1 | – | – | 100% | Active | – | 100% | – |
| CCCN(CCC)c1ccc2nc3c(C(=O)OC)cc(=O)c(O)c-3oc2c1 | – | – | 100% | Active | – | 100% | – |
| CCCCCCOC(=O)c1cc(=O)c(O)c2oc3cc(N(C)C)ccc3nc1-2 | – | – | 100% | Active | Active | 100% | – |
| CCCCOC(=O)c1cc(=O)c(O)c2oc3cc(N(C)C)ccc3nc1-2 | – | – | 100% | Active | Active | 100% | – |
| Cc1cc(=O)cc2oc3cc(N(C)C)ccc3nc1-2 | – | – | 100% | Active | – | 100% | – |
| CN(C)c1ccc2nc3ccc(=O)c(O)c-3oc2c1 | – | – | 100% | Active | Active | 100% | – |
| COC(=O)c1cc(=O)c(O)c2oc3cc(N(C)C)ccc3nc1-2 | – | – | 100% | Active | Active | 100% | – |
| CN(C)c1ccc2nc3c(C(=O)O)cc(=O)c(O)c-3oc2c1 [listing 2 of 3 here] | – | – | – | Active | Active | – | – |
| CCCCCCOC(=O)c1cc(O)c(O)c2oc3cc(=[N+](C)C)ccc-3nc12 | – | – | 100% | Active | – | 100% | – |
| CCOC(=O)c1cc(O)c(O)c(O)c1 [ETHYLGALLATE] | – | – | 100% | Active | – | 100% | – |
| CCCCOC(=O)c1cc(O)c(O)c2oc3cc(=[N+](C)C)ccc-3nc12 | – | – | 100% | Active | – | 100% | – |
| CCOC(=O)c1cc(=O)c(O)c2oc3cc(N(C)C)ccc3nc1-2 | – | – | 100% | Active | Active | 100% | – |
| COCCOC(=O)c1cc(=O)c(O)c2oc3cc(N(C)C)ccc3nc1-2 | – | – | 100% | Active | Active | 100% | – |
| CN(C)c1ccc2nc3c(C(=O)O)cc(=O)c(O)c-3oc2c1 [listing 3 of 3 here] | – | – | 100% | – | – | 100% | 3 µM |
| CCCCOC(=O)c1cc(=O)c(O)c2oc3cc(N(CCC)CCC)ccc3nc1-2 | – | – | 100% | Active | – | 100% | – |
